Measurements: ChEMBL document CHEMBL4325889, “Natural products hybrids: 3,5,4'-Trimethoxystilbene-5,6,7-trimethoxyflavone chimeric analogs as potential cytotoxic agents against diverse human cancer cells” (Eur J Med Chem, 2019)

Assays:
Type in all cases: functional
[1] = system: UACC-257; assay: Growth inhibition of human UACC257 cells at 10 uM after 48 hrs by SRB assay relative to control; details: UACC-257, 48 h, read-out: GI
Procedure, shortened: (§1)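 NCI screen against its human cancer cell line panel by the standard NCI protocol, SRB protein stain. Single dose of 10 μM. Percent growth inhibition versus control; values above 100% mean the cell population fell below the starting number. Each value is the mean of duplicates.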

[2] = system: SK-MEL-28; assay: Growth inhibition of human SK-MEL-28 cells at 10 uM after 48 hrs by SRB assay relative to control; details: SK-MEL-28, 48 h, read-out: GI
Procedure, shortened: (§2)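 Screened at the National Cancer Institute by the standard NCI protocol using the sulforhodamine B assay, which measures cellular protein. Single dose of 10 µM. Result is percent growth inhibition; values above 100% mean cell number fell below the initial population. Values are the average of duplicates.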

[3] = system: HOP-62; assay: Growth inhibition of human HOP62 cells at 10 uM after 48 hrs by SRB assay relative to control; details: HOP-62, 48 h, read-out: GI; procedure, shortened: as §2
[4] = system: KM12; assay: Growth inhibition of human KM12 cells at 10 uM after 48 hrs by SRB assay relative to control; details: KM12, 48 h, read-out: GI; procedure, shortened: as §2
[5] = system: TK-10; assay: Growth inhibition of human TK10 cells at 10 uM after 48 hrs by SRB assay relative to control; details: TK-10, 48 h, read-out: GI; procedure, shortened: as §1
[6] = system: SW-620; assay: Growth inhibition of human SW620 cells at 10 uM after 48 hrs by SRB assay relative to control; details: SW-620, 48 h, read-out: GI; procedure, shortened: as §1
[7] = system: MOLT-4; assay: Growth inhibition of human MOLT4 cells at 10 uM after 48 hrs by SRB assay relative to control; details: MOLT-4, 48 h, read-out: GI; procedure, shortened: as §2
[8] = system: OVCAR-4; assay: Growth inhibition of human OVCAR4 cells at 10 uM after 48 hrs by SRB assay relative to control; details: OVCAR-4, 48 h, read-out: GI; procedure, shortened: as §2
[9] = system: SN12C; assay: Growth inhibition of human SN12C cells at 10 uM after 48 hrs by SRB assay relative to control; details: read-out: GI; procedure, shortened: as §2
[10] = system: ACHN; assay: Growth inhibition of human ACHN cells at 10 uM after 48 hrs by SRB assay relative to control; details: read-out: GI; procedure, shortened: as §2
[11] = system: LOX IMVI; assay: Growth inhibition of human LOXIMVI cells at 10 uM after 48 hrs by SRB assay relative to control; details: read-out: GI; procedure, shortened: as §2
[12] = system: NCI-H23; assay: Growth inhibition of human NCI-H23 cells at 10 uM after 48 hrs by SRB assay relative to control; details: NCI-H23, 48 h, read-out: GI; procedure, shortened: as §2
[13] = system: Malme-3M; assay: Growth inhibition of human MALME-3M cells at 10 uM after 48 hrs by SRB assay relative to control; details: read-out: GI; procedure, shortened: as §2
[14] = system: U-251; assay: Growth inhibition of human U251 cells at 10 uM after 48 hrs by SRB assay relative to control; details: U-251, 48 h, read-out: GI; procedure, shortened: as §1
[15] = system: MCF7; assay: Growth inhibition of human MCF7 cells at 10 uM after 48 hrs by SRB assay relative to control; details: MCF7, 48 h, read-out: GI; procedure, shortened: as §2
[16] = system: Hs-578T; assay: Growth inhibition of human Hs 578T cells at 10 uM after 48 hrs by SRB assay relative to control; details: read-out: GI; procedure, shortened: as §2
[17] = system: RPMI-8226; assay: Growth inhibition of human RPMI8226 cells at 10 uM after 48 hrs by SRB assay relative to control; details: RPMI-8226, 48 h, read-out: GI; procedure, shortened: as §2
[18] = system: NCI-H522; assay: Growth inhibition of human NCI-H522 cells at 10 uM after 48 hrs by SRB assay relative to control; details: NCI-H522, 48 h, read-out: GI; procedure, shortened: as §2
[19] = system: SF-295; assay: Growth inhibition of human SF295 cells at 10 uM after 48 hrs by SRB assay relative to control; details: SF-295, 48 h, read-out: GI; procedure, shortened: as §2
[20] = system: UO-31; assay: Growth inhibition of human UO31 cells at 10 uM after 48 hrs by SRB assay relative to control; details: UO-31, 48 h, read-out: GI; procedure, shortened: as §1
[21] = system: A549; assay: Growth inhibition of human A549 cells at 10 uM after 48 hrs by SRB assay relative to control; details: A549, 48 h, read-out: GI; procedure, shortened: as §2
[22] = system: HCT-15; assay: Growth inhibition of human HCT15 cells at 10 uM after 48 hrs by SRB assay relative to control; details: HCT-15, 48 h, read-out: GI; procedure, shortened: as §2
[23] = system: IGROV-1; assay: Growth inhibition of human IGROV1 cells at 10 uM after 48 hrs by SRB assay relative to control; details: IGROV-1, 48 h, read-out: GI; procedure, shortened: as §2
[24] = system: HOP-92; assay: Growth inhibition of human HOP92 cells at 10 uM after 48 hrs by SRB assay relative to control; details: HOP-92, 48 h, read-out: GI; procedure, shortened: as §2
[25] = system: HT-29; assay: Growth inhibition of human HT-29 cells at 10 uM after 48 hrs by SRB assay relative to control; details: HT-29, 48 h, read-out: GI; procedure, shortened: as §2
[26] = system: CCRF-CEM; assay: Growth inhibition of human CCRF-CEM cells at 10 uM after 48 hrs by SRB assay relative to control; details: read-out: GI; procedure, shortened: as §2
[27] = system: NCI-H322M; assay: Growth inhibition of human NCI-H322M cells at 10 uM after 48 hrs by SRB assay relative to control; details: read-out: GI; procedure, shortened: as §2
[28] = system: SF-539; assay: Growth inhibition of human SF539 cells at 10 uM after 48 hrs by SRB assay relative to control; details: SF-539, 48 h, read-out: GI; procedure, shortened: as §2
[29] = system: 786-0; assay: Growth inhibition of human 786-0 cells at 10 uM after 48 hrs by SRB assay relative to control; details: 786-0, 48 h, read-out: GI; procedure, shortened: as §2
[30] = system: MDA-MB-468; assay: Growth inhibition of human MDA-MB-468 cells at 10 uM after 48 hrs by SRB assay relative to control; details: MDA-MB-468, 48 h, read-out: GI; procedure, shortened: as §2
[31] = system: SNB-75; assay: Growth inhibition of human SNB75 cells at 10 uM after 48 hrs by SRB assay relative to control; details: SNB-75, 48 h, read-out: GI; procedure, shortened: as §1
[32] = system: SK-MEL-2; assay: Growth inhibition of human SK-MEL-2 cells at 10 uM after 48 hrs by SRB assay relative to control; details: SK-MEL-2, 48 h, read-out: GI; procedure, shortened: as §2
[33] = system: CAKI-1; assay: Growth inhibition of human Caki1 cells at 10 uM after 48 hrs by SRB assay relative to control; details: CAKI-1, 48 h, read-out: GI; procedure, shortened: as §2

SMILES	inhibition of growth at 10 µM [1]	inhibition of growth at 10 µM [2]	inhibition of growth at 10 µM [3]	inhibition of growth at 10 µM [4]	inhibition of growth at 10 µM [5]	inhibition of growth at 10 µM [6]	inhibition of growth at 10 µM [7]	inhibition of growth at 10 µM [8]	inhibition of growth at 10 µM [9]	inhibition of growth at 10 µM [10]	inhibition of growth at 10 µM [11]	inhibition of growth at 10 µM [12]	inhibition of growth at 10 µM [13]	inhibition of growth at 10 µM [14]	inhibition of growth at 10 µM [15]	inhibition of growth at 10 µM [16]	inhibition of growth at 10 µM [17]	inhibition of growth at 10 µM [18]	inhibition of growth at 10 µM [19]	inhibition of growth at 10 µM [20]	other results
COc1ccccc1C(=O)Nc1cccc(-c2cc(=O)c3c(OC)c(OC)c(OC)cc3o2)c1	38.5%	44%	42.2%	61.6%	46.6%	36.6%	71.2%	41%	59%	57%	64.6%	37.6%	34.5%	61%	46.6%	76.4%	93.2%	55.7%	40.8%	84.8%	inhibition of growth at 10 µM [21]: 51.8%; inhibition of growth at 10 µM [22]: 58.5%; inhibition of growth at 10 µM [23]: 57.1%; inhibition of growth at 10 µM [24]: 100%; inhibition of growth at 10 µM [25]: 75.4%; inhibition of growth at 10 µM [26]: 84%; inhibition of growth at 10 µM [27]: 56.4%; inhibition of growth at 10 µM [28]: 36.2%; inhibition of growth at 10 µM [29]: 54.7%; inhibition of growth at 10 µM [30]: 60.8%; inhibition of growth at 10 µM [31]: 16.8%; inhibition of growth at 10 µM [32]: 68.8%; inhibition of growth at 10 µM [33]: 34.9%
COc1cccc(C(=O)Nc2cccc(-c3cc(=O)c4c(OC)c(OC)c(OC)cc4o3)c2)c1	3.66%	27%	30.2%	53.9%	17.2%	22.8%	53.3%	37.7%	38.7%	42.1%	42.6%	33.9%	12.8%	36.2%	21.3%	43.2%	83.2%	58.4%	42.7%	66.7%	inhibition of growth at 10 µM [21]: 44.1%; inhibition of growth at 10 µM [22]: 46.6%; inhibition of growth at 10 µM [23]: 42.6%; inhibition of growth at 10 µM [24]: 51.8%; inhibition of growth at 10 µM [25]: 53.6%; inhibition of growth at 10 µM [26]: 56.1%; inhibition of growth at 10 µM [27]: 27.1%; inhibition of growth at 10 µM [28]: 33.7%; inhibition of growth at 10 µM [29]: 47.2%; inhibition of growth at 10 µM [30]: 5.72%; inhibition of growth at 10 µM [31]: 32.6%; inhibition of growth at 10 µM [32]: 38.1%; inhibition of growth at 10 µM [33]: 18.1%
